Bioassay records (PubChem)
PostGolgi yeast: growth inhibition of a yeast mutant, post-Golgi transport screen. post-Golgi transport phenotypic cell assay. inhibition, % at 10 µM. 0.9% of 98,000 active. AID 739;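 note: yeast cells grown in 1536-well plates; yeast grown about 18 h at 30C before absorbance read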
Rev-RRE block: inhibitors of HIV-1 Rev-RRE RNA interaction | P05866 | Rev peptide-RRE RNA binding, FRET | inhibition, % at 8 µM | 0.79% of 97,000 active;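 active = inhibition above the screen-wide mean plus 3 SD, cut at about 35% in these data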;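 note: 0% = median DMSO wells and 100% = median Neomycin B control wells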
Target sequence (P05866 whole entry, looked up): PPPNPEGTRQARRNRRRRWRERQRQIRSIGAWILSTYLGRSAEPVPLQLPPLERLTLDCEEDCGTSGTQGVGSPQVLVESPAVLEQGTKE
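Probe or stimulus: fluorescein-Rev peptide as binding partner; assay system: Cy5-tagged RRE RNA duplex with fluorescein-tagged Rev peptide; timing: 5 min compound–RNA preincubation, then 15 min with peptide, 25 °C; medium: HEPES pH 7.5 buffer with KCl, MgCl2, NaCl and EDTA; signal: fluorescein-to-Cy5 FRET, 480 nm excitation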
PLK1 PBD inh: inhibitors of human Plk1 polo box domain binding; 0.13% of 97,000 active; inhibition, %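 (tested at about 20 µM)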; P53350; Plk1 PBD phosphopeptide binding, fluorescence polarization; in the data active = inhibition above about 34%, passing the limit was not always enough
EphB4 ephrin blk: EphB4-ephrin-B2 interaction antagonism; EphB4 LBD / TNYL-RAW-Alexa532 peptide, fluorescence polarization; inhibition, % at 7 µM; 0.15% of 97,000 active; P54760;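 active = inhibition above the screen-wide mean inhibition plus 3 SD, cut at about 15% in these data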;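 note: 0% = DMSO wells and 100% = excess unlabeled TNYL-RAW peptide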
PostGolgi ctrl: inhibits growth of the yeast control strain. 5% of 98,000 active. inhibition, % at 10 µM. efflux-deficient yeast background strain, growth absorbance A615, 16 h. AID 738
PLK1 kinase inh: PLK1 (human) kinase inhibition | P53350 | recombinant PLK1 kinase, TR-FRET peptide phosphorylation | inhibition, % at 10 µM | 0.53% of 97,000 active;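 active = inhibition of 50% or more in the single-concentration screen; inactive = inhibition below 50%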;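 note: 0% = DMSO max control and 100% = H-89 dihydrochloride min control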
* hit, by the source's call; x = not tested or not shown; [ ] = remark or other dose. In the library only some 6.4% were active in any assay of this set; here they are far more common. Cut-off read from the data, not from the text of the source, unless noted: active = inhibition above about 30%; inactive = the rest.

SMILES | PostGolgi yeast | Rev-RRE block | PLK1 PBD inh | EphB4 ephrin blk | PostGolgi ctrl | PLK1 kinase inh
N=c1oc2c3c4c(cc2cc1C(=O)Nc1ccccc1)CCCN4CCC3 | 8 | 127*[fluorescence artefact?] | -82 | 3 | 10 | -498
O=C1COc2ccc(C(=O)c3ccccc3)cc2CN1 | 14 | 1 | 7 | -1 | 5 | -5
CC(C)Cn1cnc2c(c1=O)c1nc3ccccc3nc1n2Cc1ccc2c(c1)OCO2 | 0 | x | x | x | 7 | x
COc1c(/C=N/Nc2ccc([N+](=O)[O-])cc2[N+](=O)[O-])c(C)nn1-c1ccccc1 | -7 | 11 | -22 | 6 | 2 | 0
O=S(=O)(NCCSc1ccc(Cl)cc1)c1ccc(F)cc1 | -1 | 13 | -2 | -1 | 19 | -15
Cn1nnc2cc(C(=O)Nc3cccnc3)ccc21 | 39* | 6 | 26 | 2 | -7 | -9
Cc1ccc(NC(=O)c2cccs2)cc1NC(=O)c1ccco1 | -13 | 1 | -1 | 3 | 32* | -4
Nc1nc(N)nc(-c2ccc(Oc3ccccc3)cc2)n1 | 11 | -1 | -15 | 4 | 22 | 2
COc1cc(/C=N/NC(=O)c2ccoc2C)cc(OC)c1OC | x | -3 | -6 | 2 | x | -4
CCOC(=O)C1=C(C)NC(=O)C(C(N)=O)C12CCCC2 (centres undefined) | 4 | 4 | 18 | -3 | 7 | -2
Cc1nnc(SCc2ccc(Cl)cc2)n1CC1CCCO1 (centres undefined) | -4 | 5 | 3 | 7 | -3 | -9
CCOc1ccc2[nH]c(=O)c(CN(Cc3nnnn3Cc3ccco3)C3CCCCC3)cc2c1 | -8 | 60* | -16 | 6 | -3 | 0
CCOC(=O)C1CCN(c2nc(C)nc3c2oc2ccccc23)CC1 | 20 | x | x | x | 36* | -4
O=C(c1ccco1)N1CCN(Cc2ccc(Cl)cc2)CC1 | -4 | 0 | -18 | -12 | 35* | -18
O=C(C1CCN(S(=O)(=O)N2CCOCC2)CC1)N1CCOCC1 | 0 | 3 | 6 | 1 | 31* | -14
CCOC(=O)C1=CN(c2cccc(F)c2)C=C(C(=O)OCC)C1c1cc(OC)c(O)c([N+](=O)[O-])c1 | 14 | -3 | 4 | -1 | 29 | -8
COc1ccccc1N1CCN(C(c2ccccc2Cl)c2nnnn2C(C)(C)C)CC1 (centres undefined) | 16 | 8 | -1 | 2 | 38* | -15
CCOC(=O)C1CCN(C(=O)c2c(-c3c(Cl)cccc3Cl)noc2C)CC1 | 33* | 2 | -12 | 2 | 8 | -5
Cc1cccc(C)c1N(CC(O)Cn1c2ccccc2c2ccccc21)S(C)(=O)=O (centres undefined) | -5 | 14 | 5 | -1 | 16 | -29
CC(C)(C)C1CCc2c(sc(NC(=O)C3CCCO3)c2C(N)=O)C1 (centres undefined) | 4 | 4 | -10 | 7 | 60* | -8
CCN1CC=C2C(C#N)=C(N)C(C#N)(C#N)C(c3cc(Cl)ccc3Cl)C2C1 (centres undefined) | 0 | 66* | -64 | 0 | 0 | 10
O=C(N1CCCCCC1)N1CCN(S(=O)(=O)c2ccccc2)CC1 | 1 | 4 | -2 | 3 | 6 | -11
S=C(Nc1ccccc1)Nc1nc2ccccc2n1CCOc1ccccc1 | -1 | 1 | -38 | 3 | 32* | -10
Cc1onc(-c2ccccc2Cl)c1C(=O)N1CCN(c2ccccc2)CC1 | 0 | 1 | 4 | -7 | 39* | -18
Cc1c(NC(=O)Nc2cccc(Cl)c2)c(=O)n(-c2ccccc2)n1C | -9 | x | x | x | 37* | x
SMILES | PostGolgi yeast | Rev-RRE block | PLK1 PBD inh | EphB4 ephrin blk | PostGolgi ctrl | PLK1 kinase inh
CCCCn1c(NC(=O)c2ccccc2Cl)c(C#N)c2nc3ccccc3nc21 | 33* | 13 | -18 | 7 | 18 | -2
Cc1ccc(CNC(=O)Cn2c([N+](=O)[O-])cnc2C)cc1 | -8 | 7 | -12 | 5 | -1 | -12
O=C(CCS(=O)(=O)c1ccc(Cl)cc1)OCC(=O)N1CCCCC1 | -1 | x | x | x | 0 | x
CC(C)(C)NC(=O)CN(Cc1cccs1)C(=O)c1csnn1 | -10 | 6 | 3 | -1 | 31* | -9
O=C1c2cccc3c([N+](=O)[O-])ccc(c23)C(=O)N1c1ccc(Cl)cn1 | 68* | 69* | -61 | -2 | 19 | -9
Cc1cccc(-c2nnc3sc(-c4ccccc4C)nn23)c1 | 6 | x | x | x | 64* | x
